Assay results as given in PMC5469413 (Journal of immunology (Baltimore, Md. : 1950), 2017).

Key:
[1] = test system: Staphylococcus epidermis; assay: Bacterial killing assay with recombinant whole IFN-β; format: cell-based; conditions: incubated with IFN-β (Fig. S1)
Outline: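 Overnight cultures subcultured to mid-log (OD₆₀₀=0.4), washed in sterile PBS and renormalised to OD₆₀₀=0.4. Bacteria resuspended in assay medium and incubated with recombinant whole IFN-β or vehicle in 100 μl reactions at 37°C with shaking. Ten-fold serial dilutions plated on LB to count surviving CFU.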

[2] = test system: Escherichia coli; assay: Bacterial killing assay with recombinant whole IFN-β; format: cell-based; conditions: increasing doses of IFN-β, 3 hours, CFU
[3] = test system: S. aureus isogenic mutant lacking the dlt gene (Δdlt); assay: Bacterial killing assay with recombinant whole IFN-β, dlt-deficient strain; format: cell-based, Staphylococcus aureus; conditions: increasing concentrations of IFN-β, 3 hours, CFU
[4] = test system: gram-negative strains of bacteria; assay: Killing assay with IFN-β helix 4 peptide, gram-negative bacteria; format: cell-based; conditions: bacteria 1×10^5/ml, 6 μM mouse helix 4 peptide, 3 hours, 37°C, CFU (Fig. 6I)
[5] = test system: Staphylococcus aureus; assay: Bacterial killing assay with recombinant whole IFN-β; format: cell-based; conditions: 5×10^2 units/ml mIFN-β incubated at 37°C for 60 min, then bacteria 3 hours, CFU

mIFN-β: recombinant whole mouse IFN-β (PBL Interferon)
killing of Staphylococcus epidermis [1]: observed killing
inhibitory or killing effect on Escherichia coli [2]: did not observe any inhibitory or killing effect
killing of Δdlt S. aureus compared to WT [3]: increased killing of Δdlt bacteria compared to WT
antimicrobial activity against gram-negative bacteria [4]: significantly less effective
killing of S. aureus after pre-incubation at 37°C [5]: killing was not lost
